# Results published in ChEMBL document CHEMBL3124791 (J Med Chem, 2014).
# The source made the active and inactive calls. The calls are words filed in the database; no cut-off is given here.
# How the values were obtained:
# MCF7 = experiment: Antitumor activity against human MCF7 cells xenografted in athymic Balb/c nu/nu mouse assessed as tumor growth inhibition at 4 mg/kg, iv administered as Q3D X 6 regimen; type: functional
# Procedure, shortened: (§1)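 At 100–300 mm3 tumors, mice sorted into treated and control groups (n = 7). Dosing 4 mg/kg i.v. every 3 days; vehicle 5% PEG400/PBS. Stopped when control tumors reached about 1500 mm3; tumors excised and weighed. Inhibitory rate = [1 − mean treated/control tumor weight] × 100; body weight and deaths recorded.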
# Mus musculus [1] = experiment: Toxicity in athymic Balb/c nu/nu mouse xenografted with human MCF7 cells assessed as death at 4 mg/kg, iv administered as Q3D X 6 regimen; type: organism-based; set-up: dose 4 mg/kg, route intravenous; conditions: in vivo; procedure, shortened: as §1
# Mus musculus [2] = experiment: Toxicity in athymic Balb/c nu/nu mouse xenografted with human MCF7 cells assessed as change in body weight at 4 mg/kg, iv administered as Q3D X 6 regimen (reference value: 0.10%); type: organism-based; set-up: dose 4 mg/kg, route intravenous; conditions: in vivo; procedure, shortened: as §1
# Canis lupus familiaris [3] = species: Canis lupus familiaris; conditions: 10 uM
# KB = experiment: Cytotoxicity against human KB cells by SRB assay; type: functional
# Procedure, shortened: (§2)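 Sulforhodamine B growth assay across A-549, KB, P-gp-expressing KBvin and DU145 lines. […] Mean ± SD, at least triplicate.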
# A549 [4] = experiment: Cytotoxicity against human A549 cells by SRB assay; type: functional; procedure, shortened: as §2
# [5] = Cytotoxicity against human KBVIN cells by SRB assay; type: functional; procedure, shortened: as §2
# DU-145 = experiment: Cytotoxicity against human DU145 cells by SRB assay; type: functional; procedure, shortened: as §2
# A549 [6] = experiment: Cell cycle arrest in human A549 cells assessed as accumulation at G2/M phase at 300 nM after 24 hrs by propidium iodide staining-based FACS analysis; type: functional
# A549 [7] = experiment: Cell cycle arrest in human A549 cells assessed as accumulation at G2/M phase after 24 hrs by propidium iodide staining-based FACS analysis; type: functional
# Tubulin (Homo sapiens) [8] = molecular target: T1, Tubulin (Homo sapiens) (UniProt P68371+Q9H4B7+P0DPH7+P68366+Q13509+Q71U36+P04350+Q3ZCM7+P07437+P68363+Q9BQE3+Q6PEY2+Q13885+Q9BVA1+Q9BUF5); experiment: Displacement of [3H]colchine from tubulin (unknown origin) at 1 uM after 10 mins; type: protein-complex assay
# [9] = Aqueous solubility of the compound in phosphate buffer at pH 7.4 after 4 hrs by HPLC-UV method; type: physicochemical; conditions: pH 7.4, 4 h
# Tubulin = experiment: Inhibition of tubulin (unknown origin) polymerization incubated for 15 mins prior to GTP addition measured after 20 mins by turbidimetry; type: protein-complex assay, Homo sapiens
# Tubulin (Homo sapiens) [10] = molecular target: T1, Tubulin (Homo sapiens); experiment: Displacement of [3H]colchine from tubulin (unknown origin) at 5 uM after 10 mins; type: protein-complex assay
# Liver microsome = experiment: Half life in human liver microsomes at 1 uM by LC-MS analysis; type: ADME
# Tubulin (Homo sapiens) [11] = molecular target: T1, Tubulin (Homo sapiens); experiment: Inhibition of tubulin polymerization in human A549 cells assessed as disappearance of microtubule network at 100 nM after 24 hrs by Hoechst 33342 staining-based immunocytochemistry relative to control; type: cell-based
# Canis lupus familiaris [12] = species: Canis lupus familiaris; experiment: Competitive inhibition of dog brain tubulin using BODIPY FL-vinblastine as substrate at 30 to 100 uM incubated for 30 mins prior to substrate addition measured after 30 mins by fluorescence assay
# Procedure, shortened: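 Tubulin 4 μM from fresh dog brain in 25 mM PIPES pH 6.8, 1 mM EGTA, 3 mM MgCl2, preincubated with compound (10, 30, 100 μM) 30 min at 37 °C. BODIPY FL-vinblastine 2 μM then added for another 30 min. Fluorescence (ex 470/em 515 nm) decrease converted to % inhibition. Mean ± SD of at least three independent experiments.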
# [13] = (§3) Competitive inhibition of dog brain tubulin using colchicine as substrate incubated for 45 mins prior to substrate addition measured after 45 mins by fluorescence assay; set-up: species or system Canis lupus familiaris
# Procedure, shortened: (§4)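 Dog brain tubulin 4 μM in 25 mM PIPES pH 6.8, 1 mM EGTA, 3 mM MgCl2, preincubated with compound (0.1–10 μM) 45 min at 37 °C. […] Mean ± SD, at least three replicates.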
# Canis lupus familiaris [14] = species: Canis lupus familiaris; experiment: as §3; procedure, shortened: as §4
# Tubulin (Homo sapiens) [15] = molecular target: T1, Tubulin (Homo sapiens); experiment: Inhibition of tubulin polymerization in human A549 cells assessed as disappearance of microtubule network at 3 nM after 24 hrs by Hoechst 33342 staining-based immunocytochemistry relative to control; type: cell-based
# Procedure, shortened: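 A549 cells exposed to compound 24 h (0.1% DMSO control), fixed in 4% paraformaldehyde, permeabilized with 0.1% Triton X-100, blocked with 5% BSA. Stained with anti-α-tubulin (1:2000, 2 h) and a fluorescent anti-mouse secondary (1 h), nuclei with Hoechst 33342. Imaged at 20× for microtubule network loss.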
# A549 [16] = experiment: Cell cycle arrest in human A549 cells assessed as accumulation at G2/M phase at 3 nM after 24 hrs by propidium iodide staining-based FACS analysis; type: functional
# Procedure, shortened: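 A549 cells treated 24 h (0.1% DMSO control), washed in PBS, fixed in 70% ice-cold ethanol at 4 °C for 24 h. RNase (0.05 mg/mL, 37 °C, 30 min), then propidium iodide 0.05 mg/mL for 30 min at rt in the dark. Cell-cycle distribution read by flow cytometry.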
smiles,measurement,setting,value
COc1ccc2c(c1)CCCN2c1nc(Cl)nc2ccccc12,inhibition in vivo at 4 mg/kg,MCF7,22.9%
same,Activity,Mus musculus [1],Non-toxic
same,Activity,Mus musculus [2],-7.9%
CC[C@]1(O)C[C@H]2CN(CCc3c([nH]c4ccccc34)[C@@](C(=O)OC)(c3cc4c(cc3OC)N(C=O)[C@H]3[C@@](O)(C(=O)OC)[C@H](OC(C)=O)[C@]5(CC)C=CCN6CC[C@]43[C@@H]65)C2)C1,inhibition,Canis lupus familiaris [3],50%
COc1ccc2c(c1)CCCCN2c1nc(Cl)nc2ccccc12,GI50,KB,227 nM
same,GI50,A549 [4],191 nM
same,GI50,[5],197 nM
same,GI50,DU-145,165 nM
COc1ccc2c(c1)CCCN(c1nc(Cl)nc3ccccc13)C2,GI50,KB,11300 nM
same,GI50,A549 [4],7570 nM
same,GI50,[5],5450 nM
same,GI50,DU-145,6810 nM
COc1cc2c(c(OC)c1OC)-c1ccc(OC)c(=O)cc1[C@@H](NC(C)=O)CC2,Activity,A549 [6],Active
same,Activity,A549 [7],Dose-dependent effect
Cc1ccc2c(c1)CCCN2c1nc(C)nc2ccccc12,GI50,KB,204 nM
same,GI50,A549 [4],211 nM
same,GI50,[5],176 nM
same,GI50,DU-145,187 nM
COc1ccc2c(c1)N(C)C(=O)CN2c1nc(C)nc2ccccc12,GI50,KB,17 nM
same,inhibition in vivo at 4 mg/kg,MCF7,51%
same,inhibition,Tubulin (Homo sapiens) [8],82%
same,GI50,A549 [4],19 nM
same,solubility,[9],4.2 µg/mL
same,Activity,Mus musculus [1],Non-toxic
same,IC50,Tubulin,1300 nM
same,inhibition,Tubulin (Homo sapiens) [10],96%
same,GI50,[5],25 nM
same,Activity,Mus musculus [2],2.28%
same,t1/2,Liver microsome,22 min
same,GI50,DU-145,22 nM
COc1ccc2c(c1)OCCN2c1nc(C)nc2ccccc12,GI50,KB,211 nM
same,GI50,A549 [4],189 nM
same,GI50,[5],169 nM
same,GI50,DU-145,198 nM
CC(=O)O[C@H]1C(=O)[C@@]2(C)[C@H]([C@H](OC(=O)c3ccccc3)[C@]3(O)C[C@H](OC(=O)[C@H](O)[C@@H](NC(=O)c4ccccc4)c4ccccc4)C(C)=C1C3(C)C)[C@]1(OC(C)=O)CO[C@@H]1C[C@@H]2O [PACLITAXEL],GI50,KB,6.4 nM
same,GI50,A549 [4],7.6 nM
same,GI50,[5],1210 nM
same,inhibition,Tubulin (Homo sapiens) [11],inactive
same,GI50,DU-145,6 nM
COc1ccc2c(c1)C(=O)CCN2c1nc(C)nc2ccccc12,GI50,KB,19 nM
same,inhibition,Tubulin (Homo sapiens) [8],56%
same,GI50,A549 [4],24 nM
same,solubility,[9],1.21 µg/mL
same,IC50,Tubulin,940 nM
same,inhibition,Tubulin (Homo sapiens) [10],87%
same,GI50,[5],21 nM
same,t1/2,Liver microsome,20.89 min
same,GI50,DU-145,21 nM
Cc1nc(N2CCCc3cc(Br)ccc32)c2ccccc2n1,GI50,KB,178 nM
same,GI50,A549 [4],211 nM
same,GI50,[5],169 nM
same,GI50,DU-145,198 nM
Cc1ccc2c(c1)CCCN2c1nc(Cl)nc2ccccc12,GI50,KB,48 nM
same,GI50,A549 [4],43 nM
same,GI50,[5],46 nM
same,GI50,DU-145,57 nM
COc1ccc2c(c1)CCN2c1nc(Cl)nc2ccccc12,GI50,KB,227 nM
same,GI50,A549 [4],233 nM
same,GI50,[5],197 nM
same,GI50,DU-145,165 nM
COc1ccc2c(c1)OCCN2c1nc(Cl)nc2ccccc12,GI50,KB,153 nM
same,GI50,A549 [4],199 nM
same,GI50,[5],195 nM
same,GI50,DU-145,169 nM
COc1ccc2c(c1)CCN2c1nc(C)nc2ccccc12,GI50,KB,320 nM
same,GI50,A549 [4],268 nM
same,GI50,[5],216 nM
same,GI50,DU-145,243 nM
COc1ccc2c(c1)CCCN(c1nc(C)nc3ccccc13)C2,GI50,KB,19600 nM
same,GI50,A549 [4],16700 nM
same,GI50,[5],14800 nM
same,GI50,DU-145,14600 nM
COc1ccc2c(c1)C(=O)CCN2c1nc(Cl)nc2ccccc12,GI50,KB,28 nM
same,GI50,A549 [4],27 nM
same,GI50,[5],33 nM
same,GI50,DU-145,31 nM
COc1ccc2c(c1)C(O)CCN2c1nc(C)nc2ccccc12 (centres undefined),GI50,KB,18 nM
same,inhibition,Tubulin (Homo sapiens) [8],75%
same,GI50,A549 [4],19 nM
same,solubility,[9],8.72 µg/mL
same,IC50,Tubulin,970 nM
same,inhibition,Tubulin (Homo sapiens) [10],94%
same,GI50,[5],17 nM
same,t1/2,Liver microsome,42.44 min
COc1ccc2c(c1)CCCN2c1nc(C)nc2ccccc12,inhibition in vivo at 4 mg/kg,MCF7,47.3%
same,Activity,Mus musculus [2],-15.7%
COc1ccc2c(c1)NC(=O)CN2c1nc(C)nc2ccccc12,inhibition,Canis lupus familiaris [12],inactive
same,GI50,KB,2.3 nM
same,IC50,[13],550 nM
same,inhibition,Canis lupus familiaris [14],Dose-dependent effect
same,inhibition,Tubulin (Homo sapiens) [8],93%
same,GI50,A549 [4],3.2 nM
same,Activity,Mus musculus [1],Toxic
same,inhibition,Tubulin (Homo sapiens) [10],99%
same,GI50,[5],2.2 nM
same,inhibition,Tubulin (Homo sapiens) [15],Active
same,Activity,A549 [16],Active
same,Activity,A549 [7],Dose-dependent effect
same,t1/2,Liver microsome,54.81 min
same,GI50,DU-145,1.9 nM
COc1ccc2c(c1)CCCCN2c1nc(C)nc2ccccc12,GI50,KB,19 nM
same,inhibition,Tubulin (Homo sapiens) [8],46%
same,GI50,A549 [4],21 nM
same,solubility,[9],2.94 µg/mL
same,IC50,Tubulin,870 nM
same,inhibition,Tubulin (Homo sapiens) [10],89%
same,GI50,[5],20 nM
same,t1/2,Liver microsome,24.85 min
same,GI50,DU-145,18 nM
